Source: ChEMBL document CHEMBL4396873, “Discovery of Potent, Selective, and Short-Acting Peptidic V2 Receptor Agonists” (J Med Chem, 2019)
Calls of active or inactive are those of the source. The rule behind the calls is not given here. Numbered stars: 1 amine (or outer) side, 2 acyl side, 3 side chain; on linkers, the order of the positions; unused ones are H or OH. Bridge positions count the residues as written; N and C are the ends. Square brackets hold non-standard residues; d marks the D form. Peptide text beside a SMILES is read from it. * marks the point of attachment. Phe(4-Cl) = N[C@@H](Cc1ccc(Cl)cc1)C(=O)O; Phe(4-F) = N[C@@H](Cc1ccc(F)cc1)C(=O)O; X2 = N=C(N)NCCC[C@H](CO)N*; Agmatine = N=C(N)NCCCCN*; Thz = O=C(O)[C@@H]1CSCN1; X1 = O=C(CCC[*:2])[*:1]; Mpa = O=C(O)CCS

How the values were obtained:
[1] = Protein binding in rat plasma at 200 to 1000 ng/ml measured after 15 mins by UC-LC/MS/MS analysis; type: ADME, cell-free; settings: read-out: PPB (converted)
In short: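 Peptide spiked into rat plasma to final 200-1000 ng/mL, incubated 15 min at 37 °C, ultracentrifuged at 773,000 xg for 30 min at 37 °C; middle-layer sample quantified by LC/MS/MS; binding (%) = (Ci − Cm)/Ci × 100; quadruplicate.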

[2] = biological target: Vasopressin V1a receptor (Homo sapiens, UniProt P37288); experiment: Agonist activity at recombinant human V1a receptor expressed in HEK293 cells up to 1000 nM measured after 5 hrs by luciferase reporter gene assay; type: cell-based; settings: hek293, 5 h
Sequence of Vasopressin V1a receptor (P37288 whole entry): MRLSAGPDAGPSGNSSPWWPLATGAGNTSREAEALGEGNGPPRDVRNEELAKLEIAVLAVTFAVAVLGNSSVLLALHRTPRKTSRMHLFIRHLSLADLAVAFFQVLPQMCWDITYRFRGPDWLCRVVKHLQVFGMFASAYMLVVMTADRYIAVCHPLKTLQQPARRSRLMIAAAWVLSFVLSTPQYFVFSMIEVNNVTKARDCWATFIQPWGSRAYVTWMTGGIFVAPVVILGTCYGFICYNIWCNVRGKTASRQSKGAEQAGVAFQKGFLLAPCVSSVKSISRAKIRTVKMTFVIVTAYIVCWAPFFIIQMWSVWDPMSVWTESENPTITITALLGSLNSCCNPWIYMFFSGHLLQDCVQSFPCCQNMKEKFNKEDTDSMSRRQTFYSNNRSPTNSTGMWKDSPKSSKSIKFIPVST

[3] = biological target: Vasopressin V2 receptor (Homo sapiens, UniProt P30518); experiment: Agonist activity at recombinant human V2 receptor expressed in HEK293 cells measured after 5 hrs by cAMP response element driven luciferase reporter gene assay; type: functional, cell-based
Sequence of Vasopressin V2 receptor (P30518 whole entry): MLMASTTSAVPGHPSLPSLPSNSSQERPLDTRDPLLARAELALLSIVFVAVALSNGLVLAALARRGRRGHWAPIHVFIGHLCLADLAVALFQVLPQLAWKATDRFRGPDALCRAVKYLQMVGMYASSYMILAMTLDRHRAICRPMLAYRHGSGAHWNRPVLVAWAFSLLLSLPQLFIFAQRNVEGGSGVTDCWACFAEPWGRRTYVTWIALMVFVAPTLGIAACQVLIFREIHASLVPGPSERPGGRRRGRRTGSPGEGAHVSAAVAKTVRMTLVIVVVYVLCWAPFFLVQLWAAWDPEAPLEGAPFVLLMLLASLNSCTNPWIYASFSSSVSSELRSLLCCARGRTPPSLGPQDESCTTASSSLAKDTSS

[4] = biological target: T1, Oxytocin receptor (Homo sapiens) (UniProt P30559); experiment: Agonist activity at human OTR stably expressed in CHOK1 cells up to 10000 nM by NFAT-luciferase reporter gene assay; type: cell-based
T1 sequence (whole entry): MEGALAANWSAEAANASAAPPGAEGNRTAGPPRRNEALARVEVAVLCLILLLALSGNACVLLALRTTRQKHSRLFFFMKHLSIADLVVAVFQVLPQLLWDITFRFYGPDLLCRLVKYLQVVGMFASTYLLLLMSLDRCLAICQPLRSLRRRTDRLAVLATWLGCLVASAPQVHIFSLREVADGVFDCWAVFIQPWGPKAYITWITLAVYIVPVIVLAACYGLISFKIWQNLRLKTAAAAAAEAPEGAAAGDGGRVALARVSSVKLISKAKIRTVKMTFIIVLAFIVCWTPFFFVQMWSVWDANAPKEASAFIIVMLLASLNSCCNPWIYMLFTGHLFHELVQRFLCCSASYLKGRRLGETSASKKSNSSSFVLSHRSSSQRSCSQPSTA

[5] = Clearance in Sprague-Dawley rat at 0.1 mg/kg, iv administered as cassette dose by LC-MS/MS analysis; type: ADME, organism-based; settings: in vivo
[6] = Non-renal clearance in nephrectomized Sprague-Dawley rat at 0.1 mg/kg, iv administered as cassette dose by LC-MS/MS analysis; type: ADME, organism-based; settings: in vivo
[7] = biological target: T2, Oxytocin receptor (Homo sapiens, UniProt P30559); experiment: Agonist activity at human OTR stably expressed in CHOK1 cells by NFAT-luciferase reporter gene assay; type: cell-based
T2 sequence (P30559 whole entry): T1 sequence (whole entry)

fraction unbound at […] [1]	Activity [2]	EC50 [3] [nM]	Activity [4]	clearance [5] [mL/min/kg]	CL [6] [%]	EC50 [7] [nM]	SMILES
0.12	Not Active	0.32	inactive	11	81	–	CCNC(=O)[C@@H](CCCNC(=N)N)NC(=O)[C@@H]1CCCN1C(=O)[C@@H]1CSSCCC(=O)N[C@@H](Cc2ccc(Cl)cc2)C(=O)N[C@@H](Cc2cccs2)C(=O)N[C@@H](C(C)C)C(=O)N[C@@H](CC(N)=O)C(=O)N1
0.08	Not Active	0.11	inactive	11	–	–	CCNC(=O)[C@@H](CCCNC(=N)N)NC(=O)[C@@H]1CSCN1C(=O)[C@@H]1CCSCCC(=O)N[C@@H](Cc2ccc(Cl)cc2)C(=O)N[C@@H](Cc2cccs2)C(=O)N[C@@H](C(C)C)C(=O)N[C@@H](CC(N)=O)C(=O)N1
0.14	Not Active	–	inactive	24	63	–	CC(C)CNC(=O)[C@@H](CCCNC(=N)N)NC(=O)[C@@H]1CCCN1C(=O)[C@@H]1CSCCCC(=O)N[C@@H](Cc2ccc(Cl)cc2)C(=O)N[C@@H](Cc2cccs2)C(=O)N[C@@H](C(C)C)C(=O)N[C@@H](CC(N)=O)C(=O)N1
0.15	Not Active	0.45	inactive	15	58	–	CC(C)NC(=O)[C@@H](CCCNC(=N)N)NC(=O)[C@@H]1CCCN1C(=O)[C@@H]1CSCCCC(=O)N[C@@H](Cc2ccc(Cl)cc2)C(=O)N[C@@H](Cc2cccs2)C(=O)N[C@@H](C(C)C)C(=O)N[C@@H](CC(N)=O)C(=O)N1
0.1	Not Active	–	inactive	23	84	–	CC(C)[C@@H]1NC(=O)[C@H](Cc2cccs2)NC(=O)[C@H](Cc2ccc(Cl)cc2)NC(=O)CCCSC[C@@H](C(=O)N2CCC[C@H]2C(=O)N[C@H](CCCNC(=N)N)C(=O)NCc2ccccc2)NC(=O)[C@H](CC(N)=O)NC1=O
0.18	Not Active	0.27	inactive	9.1	–	–	CNC(=O)[C@@H](CCCNC(=N)N)NC(=O)[C@@H]1CCCN1C(=O)[C@@H]1CSCCCC(=O)N[C@@H](Cc2ccc(Cl)cc2)C(=O)N[C@@H](Cc2cccs2)C(=O)N[C@@H](C(C)C)C(=O)N[C@@H](CC(N)=O)C(=O)N1
0.11	Not Active	–	inactive	31	57	–	CCCCNC(=O)[C@@H](CCCNC(=N)N)NC(=O)[C@@H]1CCCN1C(=O)[C@@H]1CSCCCC(=O)N[C@@H](Cc2ccc(Cl)cc2)C(=O)N[C@@H](Cc2cccs2)C(=O)N[C@@H](C(C)C)C(=O)N[C@@H](CC(N)=O)C(=O)N1
0.16	Not Active	–	inactive	26	59	–	CCCNC(=O)[C@@H](CCCNC(=N)N)NC(=O)[C@@H]1CCCN1C(=O)[C@@H]1CSCCCC(=O)N[C@@H](Cc2ccc(Cl)cc2)C(=O)N[C@@H](Cc2cccs2)C(=O)N[C@@H](C(C)C)C(=O)N[C@@H](CC(N)=O)C(=O)N1
0.55	Not Active	0.26	inactive	14	71	–	CC(C)[C@@H]1NC(=O)[C@H](Cc2cccs2)NC(=O)[C@H](Cc2ccc(O)cc2)NC(=O)CCCSC[C@@H](C(=O)N2CCC[C@H]2C(=O)N[C@H](CCCNC(=N)N)C(=O)NCc2ccccc2)NC(=O)[C@H](CC(N)=O)NC1=O
0.17	Not Active	–	inactive	31	90	–	CCCNC(=O)[C@@H](CCCNC(=N)N)NC(=O)[C@@H]1CSCN1C(=O)[C@@H]1CSCCCC(=O)N[C@@H](Cc2ccc(Cl)cc2)C(=O)N[C@@H](Cc2cccs2)C(=O)N[C@@H](C(C)C)C(=O)N[C@@H](CC(N)=O)C(=O)N1
0.07	Not Active	–	inactive	28	80	–	CCNC(=O)[C@@H](CCCNC(=N)N)NC(=O)[C@@H]1CSCN1C(=O)[C@@H]1CSCCCC(=O)N[C@@H](Cc2ccc(Cl)cc2)C(=O)N[C@@H](Cc2cccs2)C(=O)N[C@@H](C(C)C)C(=O)N[C@@H](CC(N)=O)C(=O)N1
0.1	Not Active	0.19	inactive	5.3	67	–	CCNC(=O)[C@@H](CCCNC(=N)N)NC(=O)[C@@H]1CCCN1C(=O)[C@@H]1CCSCCC(=O)N[C@@H](Cc2ccc(Cl)cc2)C(=O)N[C@@H](Cc2cccs2)C(=O)N[C@@H](C(C)C)C(=O)N[C@@H](CC(N)=O)C(=O)N1

The next lines start with the molecule.

SMILES	fraction unbound at […] [1]	Activity [2]	EC50 [3] [nM]	Activity [4]	clearance [5] [mL/min/kg]	CL [6] [%]	EC50 [7] [nM]
CC(C)[C@@H]1NC(=O)[C@H](Cc2ccc(F)cc2)NC(=O)[C@H](Cc2ccc(Cl)cc2)NC(=O)CCCSC[C@@H](C(=O)N2CSC[C@H]2C(=O)N[C@H](CCCNC(=N)N)C(=O)NCCc2cccs2)NC(=O)[C@H](CC(N)=O)NC1=O	0.04	Not Active	0.3	inactive	27	100	–
CC(C)[C@@H]1NC(=O)[C@H](Cc2ccccc2)NC(=O)[C@H](Cc2ccc(O)cc2)NC(=O)CCSSC[C@@H](C(=O)N2CCC[C@H]2C(=O)N[C@H](CCCNC(=N)N)C(=O)NCC(N)=O)NC(=O)[C@H](CC(N)=O)NC1=O ([Mpa]YFVNCP[dR]G-NH2; disulfide 1-6)	0.69	Not Active	0.05	–	9.6	–	–
CC(C)[C@@H]1NC(=O)[C@H](Cc2cccs2)NC(=O)[C@H](Cc2ccc(Cl)cc2)NC(=O)CCCSC[C@@H](C(=O)N2CSC[C@H]2C(=O)N[C@H](CCCNC(=N)N)C(=O)NCCc2cccs2)NC(=O)[C@H](CC(N)=O)NC1=O	0.07	Not Active	0.17	inactive	34	100	–
CC(C)[C@@H]1NC(=O)[C@H](Cc2ccc(F)cc2)NC(=O)[C@H](Cc2ccc(O)cc2)NC(=O)CCCSC[C@@H](C(=O)N2CCC[C@H]2C(=O)NCCCCNC(=N)N)NC(=O)[C@H](CC(N)=O)NC1=O (Y[Phe(4-F)]VNCP-Agmatine; linker N-5 via X1)	0.69	Not Active	–	inactive	8.7	45	–
CC(C)[C@@H]1NC(=O)[C@H](Cc2ccc(F)cc2)NC(=O)[C@H](Cc2ccc(Cl)cc2)NC(=O)CCCSC[C@@H](C(=O)N2CCC[C@H]2C(=O)N[C@@H](CO)CCCNC(=N)N)NC(=O)[C@H](CC(N)=O)NC1=O ([Phe(4-Cl)][Phe(4-F)]VNCP-X2; linker N-5 via X1)	0.07	Not Active	–	–	3.8	–	> 10000
CC(C)CNC(=O)[C@@H](CCCNC(=N)N)NC(=O)[C@@H]1CCCN1C(=O)[C@@H]1CCSCCC(=O)N[C@@H](Cc2ccc(Cl)cc2)C(=O)N[C@@H](Cc2ccccc2)C(=O)N[C@@H](C(C)C)C(=O)N[C@@H](CC(N)=O)C(=O)N1	0.05	Not Active	–	inactive	5.4	88	–
CC(C)[C@@H]1NC(=O)[C@H](Cc2ccc(F)cc2)NC(=O)[C@H](Cc2ccc(Cl)cc2)NC(=O)CCCSC[C@@H](C(=O)N2CSC[C@H]2C(=O)NCCCCNC(=N)N)NC(=O)[C@H](CC(N)=O)NC1=O ([Phe(4-Cl)][Phe(4-F)]VNC[Thz]-Agmatine; linker N-5 via X1)	0.04	Not Active	–	inactive	9.9	85	–
CCNC(=O)[C@@H](CCCNC(=N)N)NC(=O)[C@@H]1C[C@@H](O)CN1C(=O)[C@@H]1CSCCCC(=O)N[C@@H](Cc2ccc(Cl)cc2)C(=O)N[C@@H](Cc2ccccc2)C(=O)N[C@@H](C(C)C)C(=O)N[C@@H](CC(N)=O)C(=O)N1	0.09	Not Active	0.29	inactive	3.3	–	–
CC(C)CNC(=O)[C@@H](CCCNC(=N)N)NC(=O)[C@@H]1C[C@@H](O)CN1C(=O)[C@@H]1CCSCCC(=O)N[C@@H](Cc2ccc(Cl)cc2)C(=O)N[C@@H](Cc2cccs2)C(=O)N[C@@H](C(C)C)C(=O)N[C@@H](CC(N)=O)C(=O)N1	0.08	Not Active	0.2	inactive	5.9	–	–
